Assay results from ChEMBL document CHEMBL2057165, “Synthesis and antiviral properties of novel 7-heterocyclic substituted 7-deaza-adenine nucleoside inhibitors of Hepatitis C NS5B polymerase” (Bioorg Med Chem, 2012).

Legend:
[1] = Inhibition of Hepatitis C virus NS5B polymerase; set-up: species or system Hepacivirus hominis
Outline: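 Nucleoside triphosphates tested in an NS5B polymerization assay on a heteromeric RNA template; IC50 given as mean of ≥3 experiments, SD within 20%.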

Hepatitis C virus = experiment: Antiviral activity against Hepatitis C virus genotype 1b infected in human HBI10A cells assessed as inhibition of viral replication in presence of 10% FBS; format: functional, organism-based, Hepacivirus hominis
Outline: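 HBI10A hepatoma cells stably carrying a genotype 1b subgenomic bicistronic HCV replicon; EC50 measured in the presence of 10% fetal bovine serum; mean of ≥3 experiments, SD within 20%.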

[2] = Inhibition of human DNA polymerase gamma
[3] = Inhibition of human DNA polymerase alpha
[4] = Inhibition of human DNA polymerase beta
[5] = Prodrug activation in hamsters liver assessed as NTP formation at 10 mg/kg; format: organism-based; set-up: dose 10 mg/kg; details: cricetinae, in vivo
Outline: (§1)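 Prodrug dosed at 10 mg/Kg in hamster; liver analysed for NTP and NMP species.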

[6] = Prodrug activation in hamsters liver assessed as NMP formation at 10 mg/kg; format: organism-based; set-up: dose 10 mg/kg; details: cricetinae, in vivo; outline: as §1
Liver [7] = experiment: Drug uptake in Wistar Han rat liver assessed as nucleotide triphosphate level per gram of tissue at 20 mg/kg, po measured after 12 hrs; format: ADME, organism-based; set-up: dose 20 mg/kg, route oral; details: in vivo
Outline: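 Wistar Han rats dosed orally at 20 mg/Kg; NTP in liver measured 12 h after dosing, in nmol/g.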

Liver [8] = experiment: Drug uptake in Wistar Han rat liver assessed as nucleotide triphosphate level per gram of tissue at 20 mg/kg, iv measured after 6 hrs; format: ADME, organism-based; set-up: dose 20 mg/kg, route intravenous; details: in vivo
Outline: (§2)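 Wistar Han rats given 20 mg/Kg intravenously; NTP in liver measured up to 12 h after dosing, at 3, 6 and 12 h (nmol/g); parent nucleoside measured in plasma, and liver NTP/plasma nucleoside ratio computed at each timepoint.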

Liver [9] = experiment: Drug uptake in Wistar Han rat liver assessed as nucleotide triphosphate level per gram of tissue at 20 mg/kg, iv measured after 3 hrs; format: ADME, organism-based; set-up: dose 20 mg/kg, route intravenous; details: in vivo; outline: as §2
Liver [10] = experiment: Drug uptake in Wistar Han rat liver assessed as nucleotide triphosphate level per gram of tissue at 20 mg/kg, iv measured after 12 hrs; format: ADME, organism-based; set-up: dose 20 mg/kg, route intravenous; details: in vivo; outline: as §2
Nucleic Acid = experiment: Ratio of drug level in nucleotide triphosphate level in liver to parent compound level in plasma in Wistar Han rat at 20 mg/kg, iv measured after 3 to 12 hrs; format: ADME, organism-based; set-up: dose 20 mg/kg, route intravenous; details: in vivo; outline: as §2
[11] = Oral bioavailability in Wistar Han rat at 1 mg/kg; format: ADME, organism-based; details: in vivo
Outline: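 Pharmacokinetics in Wistar Han rats after 1 mg/Kg given intravenously and orally; parent nucleoside followed in plasma to derive clearance, volume of distribution and oral bioavailability (F).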

IC50 [1] [µM] | EC50 (Hepatitis C virus) [µM] | SMILES | also measured
0.3 |  | C[C@@]1(F)[C@H](O)[C@@H](COP(=O)(O)OP(=O)(O)OP(=O)(O)O)O[C@H]1n1cc(-c2ncco2)c2c(N)ncnc21 | 
 | > 100 | C[C@@]1(O)[C@H](O)[C@@H](CO)O[C@H]1n1cc(-c2ncccn2)c2c(N)ncnc21 | 
0.1 |  | C[C@@]1(O)[C@H](O)[C@@H](COP(=O)(O)OP(=O)(O)OP(=O)(O)O)O[C@H]1n1cc(-c2cc[nH]n2)c2c(N)ncnc21 | IC50 [2]: > 10 µM; IC50 [3]: > 10 µM; IC50 [4]: > 10 µM
0.07 |  | C[C@@]1(F)[C@H](O)[C@@H](COP(=O)(O)OP(=O)(O)OP(=O)(O)O)O[C@H]1n1cc(-c2ccn[nH]2)c2c(N)ncnc21 | IC50 [2]: > 10 µM; IC50 [3]: > 10 µM; IC50 [4]: > 10 µM
8.4 |  | Cc1noc(-c2cn([C@@H]3O[C@H](COP(=O)(O)OP(=O)(O)OP(=O)(O)O)[C@@H](O)[C@@]3(C)O)c3ncnc(N)c23)n1 | 
 | 35 | C[C@@]1(F)[C@H](O)[C@@H](CO)O[C@H]1n1cc(-c2ccn[nH]2)c2c(N)ncnc21 | 
 | 41 | C[C@@]1(F)[C@H](O)[C@@H](CO)O[C@H]1n1cc(-c2ncon2)c2c(N)ncnc21 | 
12 |  | C[C@@]1(O)[C@H](O)[C@@H](COP(=O)(O)OP(=O)(O)OP(=O)(O)O)O[C@H]1n1cc(-c2ncccn2)c2c(N)ncnc21 | 
 | > 50 | CCOC(=O)[C@@H](C)NP(=O)(OC[C@H]1O[C@@H](n2cc(-c3ccn[nH]3)c3c(N)ncnc32)[C@](C)(F)[C@@H]1O)Oc1ccccc1 (stereo partly drawn) | Drug metabolism [5]: Not Active; Drug metabolism [6]: Active
 | 42 | Cc1noc(-c2cn([C@@H]3O[C@H](CO)[C@@H](O)[C@@]3(C)O)c3ncnc(N)c23)n1 | 
 | 46 | C[C@@]1(O)[C@H](O)[C@@H](CO)O[C@H]1n1cc(-c2nnco2)c2c(N)ncnc21 | 
 | 7.8 | C[C@@]1(O)[C@H](O)[C@@H](CO)O[C@H]1n1cc(-c2ncco2)c2c(N)ncnc21 | 
 | 30 | C[C@@]1(O)[C@H](O)[C@@H](CO)O[C@H]1n1cc(-c2cn[nH]c2)c2c(N)ncnc21 | 
0.5 |  | C[C@@]1(O)[C@H](O)[C@@H](COP(=O)(O)OP(=O)(O)OP(=O)(O)O)O[C@H]1n1cc(-c2ncon2)c2c(N)ncnc21 | IC50 [2]: > 10 µM; IC50 [3]: > 10 µM; IC50 [4]: > 10 µM
 | > 100 | C[C@@]1(O)[C@H](O)[C@@H](CO)O[C@H]1n1cc(-c2cc[nH]n2)c2c(N)ncnc21 | 
0.4 |  | C[C@@]1(F)[C@H](O)[C@@H](COP(=O)(O)OP(=O)(O)OP(=O)(O)O)O[C@H]1n1cc(-c2ncon2)c2c(N)ncnc21 | 
0.1 |  | C[C@@]1(O)[C@H](O)[C@@H](COP(=O)(O)OP(=O)(O)OP(=O)(O)O)O[C@H]1n1ccc2c(N)ncnc21 | 
 | 1.9 | C[C@@]1(O)[C@H](O)[C@@H](CO)O[C@H]1n1cc(-c2ncon2)c2c(N)ncnc21 | Drug uptake (Liver [7]): 0.4 nmol/g; Drug uptake (Liver [8]): 3.9 nmol/g; Drug uptake (Liver [9]): 11.9 nmol/g; Drug uptake (Liver [10]): 0.5 nmol/g; Ratio (Nucleic Acid): 20; bioavailability [11]: 14.7%
0.5 |  | C[C@@]1(O)[C@H](O)[C@@H](COP(=O)(O)OP(=O)(O)OP(=O)(O)O)O[C@H]1n1cc(-c2ncco2)c2c(N)ncnc21 | 
> 95 |  | C[C@@]1(O)[C@H](O)[C@@H](COP(=O)(O)OP(=O)(O)OP(=O)(O)O)O[C@H]1n1cc(-c2nnco2)c2c(N)ncnc21 | 
8.4 |  | Cn1cc(-c2cn([C@@H]3O[C@H](COP(=O)(O)OP(=O)(O)OP(=O)(O)O)[C@@H](O)[C@@]3(C)O)c3ncnc(N)c23)nn1 | 
 | 42 | Cn1cc(-c2cn([C@@H]3O[C@H](CO)[C@@H](O)[C@@]3(C)O)c3ncnc(N)c23)nn1 | 
 | 37 | C[C@@]1(F)[C@H](O)[C@@H](CO)O[C@H]1n1cc(-c2ncco2)c2c(N)ncnc21 | 
8.4 |  | C[C@@]1(O)[C@H](O)[C@@H](COP(=O)(O)OP(=O)(O)OP(=O)(O)O)O[C@H]1n1cc(-c2cn[nH]c2)c2c(N)ncnc21 | 

SMILES | IC50 [1] [µM] | EC50 (Hepatitis C virus) [µM] | also measured
C[C@@]1(O)[C@H](O)[C@@H](CO)O[C@H]1n1ccc2c(N)ncnc21 [BETA-2'-C-METHYL-7-DEAZA-ADENOSINE] |  | 0.3 | 
CCOC(=O)[C@@H](C)NP(=O)(OC[C@H]1O[C@@H](n2cc(-c3ccn[nH]3)c3c(N)ncnc32)[C@](C)(O)[C@@H]1O)Oc1ccccc1 (stereo partly drawn) |  | 1.8 | 
